Autophagy HCS: autophagy modulators in MEF cells, primary screen, imaging, high-content, MEF GFP-LC3; MEF GFP-LC3 puncta imaging; test concentration mostly 10 µM; calls only at 10 µM (by protocol); 190,000 tested, 0.98% active; AID 463193, 2010;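 active = percentage of spot-positive cells more than 3 SD above its plate mean, without a fluorescence outlier flag or 80% toxicity; inconclusive = no clear call, values can overlap the other calls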;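 also: spot-positive cell cutoff set from DMSO-treated cells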
PERK inhibitor: block of dimerizer-induced PERK translation repression, primary screen, PERK inhibitor project, CHO PERK-DD cells, SEAP luminescence, HTS; CHO PERK-DD fusion, SEAP luminescence translation reporter; inhibition, % at 5.6 µM; 220,000 tested, 0.17% active;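 active = inhibition above the mean inhibition of all tested compounds plus 3 SD, set separately per screening campaign, cut at about 2.9% in these data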;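 also: PERK kinase domain activated by AP20187 dimerizer at 100 nM; 0% = DMSO with dimerizer and 100% = rapamycin at 8.4 µM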
Target sequence (Q9NZJ5 whole entry, looked up, the tested form may be a part): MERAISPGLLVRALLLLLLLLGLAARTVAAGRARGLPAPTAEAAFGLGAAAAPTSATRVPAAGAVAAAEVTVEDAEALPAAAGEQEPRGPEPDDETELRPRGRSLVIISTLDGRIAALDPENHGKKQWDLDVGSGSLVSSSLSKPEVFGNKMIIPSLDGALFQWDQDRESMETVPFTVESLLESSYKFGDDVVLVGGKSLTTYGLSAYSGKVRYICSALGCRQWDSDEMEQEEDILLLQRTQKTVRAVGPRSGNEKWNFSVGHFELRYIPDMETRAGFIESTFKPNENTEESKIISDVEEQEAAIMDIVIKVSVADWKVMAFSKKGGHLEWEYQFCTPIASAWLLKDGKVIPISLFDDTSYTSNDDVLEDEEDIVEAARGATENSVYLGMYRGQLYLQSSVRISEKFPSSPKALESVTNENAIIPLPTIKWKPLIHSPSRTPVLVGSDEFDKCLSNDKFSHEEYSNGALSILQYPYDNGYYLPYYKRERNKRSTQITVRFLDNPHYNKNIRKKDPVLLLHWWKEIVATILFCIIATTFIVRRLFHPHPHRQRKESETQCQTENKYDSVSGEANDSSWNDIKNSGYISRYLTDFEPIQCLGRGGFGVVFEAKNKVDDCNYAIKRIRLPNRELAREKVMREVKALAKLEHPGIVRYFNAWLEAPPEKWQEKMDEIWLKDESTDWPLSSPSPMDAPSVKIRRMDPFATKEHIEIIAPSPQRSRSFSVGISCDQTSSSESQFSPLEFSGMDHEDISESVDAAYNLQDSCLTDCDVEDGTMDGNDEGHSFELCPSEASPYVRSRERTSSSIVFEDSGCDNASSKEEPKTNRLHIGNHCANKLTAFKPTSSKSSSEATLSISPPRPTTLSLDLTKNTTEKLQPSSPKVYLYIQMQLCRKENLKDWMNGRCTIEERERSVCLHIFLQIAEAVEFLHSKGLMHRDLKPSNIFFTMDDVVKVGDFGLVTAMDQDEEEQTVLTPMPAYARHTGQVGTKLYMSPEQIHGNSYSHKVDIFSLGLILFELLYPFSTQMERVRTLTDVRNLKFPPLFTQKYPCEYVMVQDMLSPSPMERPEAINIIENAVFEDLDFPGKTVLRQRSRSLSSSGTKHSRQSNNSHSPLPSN
Insulin prom inh: inhibitors of insulin promoter-driven GFP, primary screen, imaging, TRM-6 cells (human fetal islet line), eGFP reporter, cell count; 130,000 tested, 0.9% active; inhibition, % at 2 µM; reporter expression induced with tamoxifen;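 active = inhibition above the mean plus 3 SD, with well images judged a real hit on visual review, cut at about 60% in these data, passing the limit was not always enough; inconclusive = inhibition over the cutoff but images rejected on review; inactive = inhibition not above the cutoff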
Insulin prom up: insulin promoter activators in MIN6 cells, imaging, high-content screening, mouse beta cells | AID 1625, 2009 | MIN6 insulin promoter-GFP reporter; stronger effect = higher value | 190,000 tested, 0.3% active | z-score at 5 µM;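 active = z-score above 3 at 5 µM with at least 500 cells counted in the well; inconclusive = wells under 500 cells, flagged as cytotoxic or low count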
Dynein transport: inhibitors of GR-EGFP nuclear translocation, primary screen, dynein cargo transport inhibitor project, imaging, high-content, 3617.4 mouse cells. test concentration mostly 20 µM; stimulated with dexamethasone, 1 µM; stronger effect = lower value. z-score, hits read low. 220,000 tested, 0.47% active. AID 1381, 2008;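 active = plate z-score of nuclear minus cytoplasmic receptor signal below a set negative limit, without overly bright fluorescence or cell loss, cut at about -3.5 in these data, passing the limit was not always enough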;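 also: z-score of nuclear minus cytoplasmic ring GR-EGFP intensity difference per well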
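Buffer or medium: tet-free, stripped-serum medium; Also added: dexamethasone, 1.0 µM final; Technique: high-content fluorescence imaging after fixation; Times: 48 h induction, 1 h compound, 30 min dex at 37 °C; Read-out: per-cell GR-EGFP intensity, nucleus versus surrounding cytoplasmic ring, well-averaged.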
Dynein confirm: dynein cargo transport inhibitors, GR-EGFP translocation, confirmation, imaging, high-content imaging, GR-EGFP cells. 3617.4 GR-EGFP nuclear translocation imaging, dexamethasone-induced. 1,000 tested, 69% active. calls only at 20 µM. shares compounds with Dynein transport;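 active = inhibition of receptor movement into the nucleus at or above a set limit in both runs, with normal cell brightness and cell count; inconclusive = limit reached in only one run, brightness and count normal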;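 also: dexamethasone at 1 µM final in well for 30 min; nuclear minus cytoplasmic GR-EGFP mean intensity difference in channel 2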
Active calls of the source: *; i = inactive; u = inconclusive; x = not tested or not shown; + = active, no number. In the library only some 2.1% were active in any assay of this set; here they are far more common.

SMILES	Autophagy HCS	PERK inhibitor	Insulin prom inh	Insulin prom up	Dynein transport	Dynein confirm
CCOC(=O)C1(Cc2ccccc2C(F)(F)F)CCN(C2CCN(C(C)C)CC2)CC1	i	0	-112	-1.3	0.023	x
CC(=O)N(C1CC(C)C(C#N)(C#N)C1(C#N)C#N)N(C)C (stereo not given)	i	0	x	0.42	-6.8*	+
CCOc1cc(/C=C2\C(=O)N(CCc3ccc(OC)c(OC)c3)C(C)=C2C(=O)OC)ccc1O	i	0	-3	-0.28	-4*	i
CC(=O)Nc1cccc(C(=O)/C=C/c2ccc(F)cc2)c1	i	0	x	-1.1	-3.9*	+
COc1ccc(N(C(=O)CCl)C(C(=O)NCCc2ccccc2)c2cccs2)cc1 (stereo not given)	i	-2	-163	x	-5.3*	+
NC(=O)c1ccc(NC(=O)CSC2=Nc3ccccc3C3CC=NN23)cc1 (stereo not given)	i	0	47	-0.32	-4.2*	i
Nc1nc(Cl)c(C=O)c(N2CCCCC2)n1	i	1	0	-0.49	-0.78	x
COc1ccccc1NC(=O)Cn1c(CCC(=O)O)ccc1-c1ccc(C)cc1	i	1	x	0.27	0.51	x
N#C/C(=C\c1cccs1)C(=O)c1ccccc1Cl	x	0	x	0.18	-4.9*	+
CC1(NC(=S)N(CCO)CCO)CCS(=O)(=O)C1 (stereo not given)	i	1	4	0.17	-0.22	x
COc1ccc(C2CC(c3cccs3)=NN2c2ccc(C=O)cc2)cc1 (stereo not given)	+	0	-68	-0.6	-9.6	i
Cc1nc2ccccc2c(=O)n1/N=C/c1ccc([N+](=O)[O-])o1	x	2	x	0.23	-4*	+
CCOc1ccc(C(=O)/C=C/c2cc(OC)c(OC)c(OC)c2)cc1	i	1	x	0.64	-4.2*	+
Cn1nc([N+](=O)[O-])c(C(C#N)c2nc3ccccc3n2C)c(Cl)c1=O (stereo not given)	i	0	-6	-0.01	-3.6*	i
CCOC(=O)c1cc(C(=O)NC(C)c2ccccc2)c(C)[nH]c1=O (stereo not given)	i	0	x	-0.2	-0.22	x
COc1ccc(NC(=O)c2ccc(NC(=O)CN(C)CC(=O)Nc3c(C)cccc3C)cc2)cc1	x	1	x	x	2.3	x
CCOC(=O)CSC1=NC(=O)CS1	i	3	-7	0.59	-0.69	x
Cc1ccc(NN2C(=O)C=C(c3ccccc3)C2=O)cc1	i	1	x	-0.21	-4.5*	+
Cc1cc(/C=C2/C(=O)N(C)C(=S)N2C)c(C)n1C1CC1	i	0	-238	0.6	-0.26	x
CS(=O)(=O)N(CC(=O)N1CCN(c2ccccc2)CC1)c1ccc(Cl)c(C(F)(F)F)c1	i	-2	-14	-0.28	-0.92	x
Cc1ccc(C(=O)N/N=C/c2ccc(-c3ccccc3[N+](=O)[O-])o2)cn1	i	1	x	-0.04	0.31	x
CCCCNc1ccc2c3c(cccc13)C(=O)N(CCCC)C2=O	x	0	x	x	-6.1*	+
CC(=O)Oc1ccc2cc(-c3ccccc3)c(=O)oc2c1	x	0	x	-0.39	1.7	x
CC1=NN(c2ccccc2)C(=O)/C1=C\C=C\c1ccccc1	x	0	x	-0.84	-5.3*	+
CCOc1cc(/C=C\[N+](=O)[O-])ccc1OCC(=O)Nc1ccccc1C	i	0	x	1.3	-3.6*	+
O=[N+]([O-])c1ccc(N2CCN(CCO)CC2)cc1Sc1nc2ccccc2[nH]1	i	-1	-58	-0.01	-0.62	x
CCCCCCC(C)OC(=O)c1ccccc1C(=O)O (stereo not given)	x	1	x	0.51	0.32	x
COc1ccccc1NS(=O)(=O)c1cc([N+](=O)[O-])ccc1N/N=C/c1c[nH]c2ccccc12	+	-1	-264	x	-4.1	i
CC(=O)Nc1ccc(Nc2cc(C)nc3c(-c4ccc(Cl)cc4)c(C)nn23)cc1	i	0	x	0.32	-0.76	x

Compound activity as filed in PubChem.
